Test results taken from ChEMBL document CHEMBL1123938, “Synthesis and biological studies of iodinated (127/125I) derivatives of rhodamine 123” (1987).
Several values for one entry are separate records, joined by “and”; a condition that tells them apart may be missing. Identical values can stand only once.

Columns and labels:
[1] = system: PC-3; test: Extra cellular concentration of radiolabeled compound was determined in human prostate PC3 adenocarcinoma cells; format: functional, cell-based
Summary of the method: (§1)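 V79 Chinese hamster lung fibroblasts or human PC3 prostate adenocarcinoma cells, grown at 37 °C in MEM with 15% fetal calf serum. Log-phase cells were trypsinized and suspended at 2 × 10⁵/mL in calcium-free MEM, then preincubated 4 h at 37 °C on a roller. Carrier-free ¹²⁵I-labelled dihydrorhodamine derivative was added and incubated 2 h at 37 °C. Cell radioactivity was measured by microfuge; intracellular concentration was derived from Coulter-measured cell volumes.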

[2] = species on record: Cricetulus griseus; test: Extra cellular concentration of radiolabeled compound was determined in chinese hamster V79 lung fibroblasts; format: functional; summary of the method: as §1
[3] = Ratio of pCi/cell cellular uptake to uCi/mL cellular uptake; format: functional

Structure (SMILES)	Concentration [1] [uCi ml-1]	Concentration [2] [uCi ml-1]	Ratio [3]
COC(=O)c1ccccc1C1c2ccc(N)cc2Oc2c1ccc(N)c2I (stereo unspecified)	1.2	1.27	–
COC(=O)c1ccccc1C1c2cc(I)c(N)cc2Oc2c1ccc(N)c2I (stereo unspecified)	1.35	1.64	–
COC(=O)c1ccccc1C1c2ccc(N)cc2Oc2cc(N)c(I)cc21 (stereo unspecified)	0.937	0.956	–
COC(=O)c1ccccc1C1c2cc(I)c(N)cc2Oc2c1cc(I)c(N)c2I (stereo unspecified)	1.15	1.3	0.152 and 0.348
COC(=O)c1ccccc1C1c2cc(I)c(N)cc2Oc2cc(N)c(I)cc21	0.883	0.97	–
